DNMT1 inh: DNMT1 (human) enzyme inhibition | P26358 | DNMT1 molecular beacon, Hinp1I cleavage, fluorescence | inhibition (reported as % activation of signal), % at 10 µM | 360,000 compounds, 0.83% hits | AID 588458; in the data active means inhibition above about 50%
STEP block: STEP (human) phosphatase inhibition. 360,000 compounds, 0.25% hits. inhibition, % at 20 µM. recombinant STEP, OMFP fluorogenic substrate, fluorescence. P54829;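 active means inhibition at 20 µM, scaled per plate between control wells, above about 37%, limit read from the data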;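 further: 0% = DMSO with enzyme and substrate and 100% = substrate only without enzyme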
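Measure: Control-normalized % inhibition with plate pattern correction | Test system: STEP phosphatase, cell-free reaction | Medium: pH 6.0 Bis-Tris with DTT and Tween 20 | Technique: Fluorescence, 480/540 nm | Times: Reaction 20 min, ambient temperature | Doses: Single compound dose of 20 µM, 1% DMSO final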
Scp1 inh: Scp-1 (human) phosphatase inhibition; Recombinant Scp1, phosphopeptide, malachite green phosphate absorbance; inhibition, % at 20 µM; 340,000 compounds, 0.88% hits;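 active means inhibition above about 50% at 20 µM, limit read from the data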;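 further: plate controls were DMSO wells with enzyme for no effect and wells lacking enzyme for full effect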
Target sequence (Q9GZU7 76-261 limits assumed): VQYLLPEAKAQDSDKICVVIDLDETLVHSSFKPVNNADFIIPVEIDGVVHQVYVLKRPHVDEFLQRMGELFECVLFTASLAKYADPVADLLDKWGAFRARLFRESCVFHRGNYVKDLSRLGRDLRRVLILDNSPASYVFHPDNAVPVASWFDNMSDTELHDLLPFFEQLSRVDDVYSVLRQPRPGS
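Test system – truncated SCP-1 phosphatase (76-261aa) · Reagent – Phosphorylated 17-residue peptide substrate · Incubation – 45 min room-temperature reaction, 5 min colour, 30 min stabiliser · Detection – colorimetric phosphate reagent with accelerator and stabiliser, absorbance at 630 nm · Measure – % inhibition at 20 µM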
SUMO1 PPI mod: modulators of human SUMO1-mediated protein-protein interactions; AID 602429; P63165; SUMO1 binding to a labelled peptide, TR-FRET, 1 h; inhibition, % at 20 µM; 360,000 compounds, 0.33% hits; in the data active means inhibition above about 37%
Target sequence (P63165 whole entry, looked up): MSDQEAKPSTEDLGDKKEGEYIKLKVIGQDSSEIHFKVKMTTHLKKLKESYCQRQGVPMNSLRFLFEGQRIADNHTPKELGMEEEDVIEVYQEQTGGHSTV
LMPTP block: blocks human LMPTP phosphatase; recombinant LMPTP-A, OMFP fluorogenic substrate, fluorescence intensity; 360,000 compounds, 0.22% hits; P24666; inhibition, % at 20 µM;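 active means compounds that cut the enzyme signal by at least half of the control window in the single-dose screen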;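 further: plate controls were DMSO wells with enzyme plus substrate for no effect and substrate without enzyme for full effect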
Target sequence (P24666 whole entry, looked up): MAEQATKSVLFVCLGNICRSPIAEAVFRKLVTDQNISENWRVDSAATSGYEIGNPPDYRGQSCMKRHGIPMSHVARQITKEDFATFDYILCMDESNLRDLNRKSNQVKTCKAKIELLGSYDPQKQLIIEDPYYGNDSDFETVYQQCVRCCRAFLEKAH
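Assay system: LMPTP-A, protein tyrosine phosphatase of low molecular weight / Medium: pH 6.0 Bis-Tris buffer with DTT and Triton X-100 / Schedule: 50 min enzyme reaction at room temperature, protected from light / Measured by: endpoint fluorescence intensity from OMFP dephosphorylation / Read-out basis: % inhibition relative to no-enzyme and uninhibited control wells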
Scp-1 conf: Scp-1 (human) inhibition, single-dose confirmed. recombinant SCP-1 catalytic domain, phosphate release, malachite green absorbance. AID 540281. 2,500 compounds, 61% hits. shares compounds with Scp1 inh. inhibition, % at 20 µM;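 further: plate controls were DMSO with enzyme for no effect and buffer wells lacking enzyme for full effect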
MG interference: interferes with malachite green readout, flagging false Scp-1 hits; 2,500 tested, under 10 active; Colorimetric interference counterscreen, malachite green absorbance 630 nm; AID 540313; apparent inhibition (interference), % at 20 µM; shares compounds with Scp1 inh;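 further: compounds added after enzyme reaction finished so only phosphate colour detection is probed; plate controls were DMSO wells with completed Scp-1 reaction for no effect and substrate wells lacking enzyme for full effect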
Scp-1 Tm shift: Scp-1 (human) binding by thermal shift; shares compounds with Scp1 inh; Recombinant SCP1, Sypro Orange thermal shift Tm; thermal shift relative to vanadate control, % at 40 µM; 1,500 compounds, 25% hits; AID 540329;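 active means substances whose mean melting-temperature shift, as a percentage of the reference inhibitor's shift, reaches about 5.3%, limit read from the data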;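 further: 0% = Tm of DMSO wells and 100% = Tm with sodium orthovanadate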
* = called active by the depositor; . = not tested or not shown. Sampled rows, rich in hits. Any-hit rate of the full collection: about 1.7%.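 How the source made its calls, unless noted: active means inhibition of at least 30% at 20 µM; inactive means the rest.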

SMILES	DNMT1 inh	STEP block	Scp1 inh	SUMO1 PPI mod	LMPTP block	others
COCCOc1ccc(C(F)(F)F)cc1NC(=O)COC(=O)Cc1c[nH]c2ccccc12	-10	7	-7	5	8
COc1cccc(C(=O)OCC(=O)Nc2sc3c(c2C(N)=O)CCC3)c1O	48	5	62*	34	11	Scp-1 conf=72*;MG interference=-6;Scp-1 Tm shift=9.7*
O=C(CSc1ncn(-c2ccccc2)n1)Nc1nc2c(s1)CCCC2	36	7	79*	11	4	Scp-1 conf=64*;MG interference=-8;Scp-1 Tm shift=-1
O=C(CN1C(=O)NC2(CCOc3ccccc32)C1=O)c1ccc[nH]1 (stereo not drawn)	3	2	11	2	5
Cn1c(CSc2nc3ccccc3s2)nnc1SCC(=O)NCc1cccnc1	4	-3	3	2	-2
Cc1ccc(S(=O)(=O)NC2CC(C)(C)N(O)C(C)(C)C2)cc1	7	-4	-4	-3	-1
C[C@@H]1CN([C@H](C)CO)C(=O)CCCn2nncc2CO[C@H]1CN(C)C(=O)Cc1ccccc1	2	0	.	1	-3
COc1ccc(CN2CCN(C(=O)Cn3nc(C(=O)O)c4ccccc4c3=O)CC2)cc1F	0	0	57*	-13	0	Scp-1 conf=-4;MG interference=-11
CSc1ccc(CCNS(=O)(=O)c2csc(C(N)=O)c2)cc1	-2	0	-4	32	0	Scp-1 conf=5;MG interference=-2
COc1ccc(C(=O)Nc2ccc3c(c2)nc(CCNC(=O)c2ccco2)n3C)cc1	0	3	-4	0	2
C[C@H]1CN([C@@H](C)CO)C(=O)CCCn2cc(nn2)CO[C@@H]1CN(C)C(=O)Nc1ccc(F)cc1	5	0	.	8	-1
Cc1cc(N2CCN(c3ccc(C(F)(F)F)cc3[N+](=O)[O-])CC2)c2ccccc2n1	-3	5	4	-23	45
O=C(O)CCN1C(=O)c2ccc(NC(=O)C(c3ccccc3)c3ccccc3)cc2C1=O	3	-1	67*	-19	0	Scp-1 conf=-11;MG interference=-16
CC(Sc1nnnn1-c1ccc(O)cc1)C(=O)NC1CCCCC1C (stereo not drawn)	3	1	2	17	-1
CCCCCc1ccnc(CC(=O)c2ccc(OC)cc2)c1	0	0	94*	-3	-1	Scp-1 conf=-18;MG interference=-19
C=CC(=O)Nc1cccc(N(C)c2ccnc(Nc3ccc(N4CCN(C)CC4)cc3)n2)c1	-45	13	4	-19	19
Cc1c(C(=O)OCC(=O)Nc2c(C)n(C)n(-c3ccccc3)c2=O)oc2ccccc12	-3	1	1	2	-2
Cc1ccc2nc(SCC(=O)Nc3ccc(Br)cc3)nc(=O)n2c1	-3	2	60*	-2	0	Scp-1 conf=-24;MG interference=-19
CCOC(=O)C(C(=O)OCC)c1cc(Br)c2noc3c2c1C(=O)c1ccccc1-3	57*	-5	27	36	24
CCCN(C(=O)c1cc2c(s1)CCC2)c1c(N)n(Cc2ccccc2)c(=O)[nH]c1=O	53*	-1	53*	6	12	Scp-1 conf=46*;MG interference=-17;Scp-1 Tm shift=-3
Cc1noc(C)c1CSCC(=O)Nc1nc2ccc(S(C)(=O)=O)cc2s1	3	0	10	1	-1
Cc1cccc(C)c1NC(=S)NCCCN1CCCC1=O	8	0	-1	1	-1	Scp-1 conf=-10;MG interference=-10
Cn1c(SCC(=O)N/N=C/c2ccc([N+](=O)[O-])s2)nnc1-c1ccc(Cl)cc1	-9	-5	-5	-15	-1
Cc1ccc(N(CC(O)CN2CCCCC2)S(=O)(=O)c2ccccc2[N+](=O)[O-])cc1 (stereo not drawn)	0	-2	-1	-6	-1
O=C(CSc1nnc(COc2ccccc2)n1Cc1ccco1)NCc1ccco1	32	2	88*	5	5	Scp-1 conf=67*;MG interference=-11;Scp-1 Tm shift=-13
SMILES	DNMT1 inh	STEP block	Scp1 inh	SUMO1 PPI mod	LMPTP block	others
O=c1[nH]c2ccccc2c2nc3ccccn3c12	8	2	0	-2	0
O=C(N/N=C/c1ccco1)C1CC1	-1	-1	3	-2	0
Cc1nn(Cc2ccccc2Cl)c(C)c1NC(=O)c1noc(C(C)C)c1[N+](=O)[O-]	0	-1	63*	-9	-1	Scp-1 conf=-113;MG interference=-10
O=C(O)c1ccccc1C(=O)Nc1n[nH]c(=S)s1	2	1	99*	4	-1	Scp-1 conf=42*;MG interference=-3;Scp-1 Tm shift=-4
Cc1cccn2c(=O)c3cc(C(=O)NC4CCCC4)n(C)c3nc12	-3	-1	68*	-19	1	Scp-1 conf=-12;MG interference=-11
CCCCN(C(=O)c1ccc(Cl)c(S(=O)(=O)N2CCOCC2)c1)c1c(N)n(CCC)c(=O)[nH]c1=O	7	-2	58*	1	-2	Scp-1 conf=-3;MG interference=-11
CN(C(=O)c1cc2c(=O)n3ccccc3nc2n1C)C1CCCCC1	2	1	80*	-24	1	Scp-1 conf=-17;MG interference=-14
N=C1C(c2nc(-c3cccc([N+](=O)[O-])c3)cs2)=C(O)CN1NC(=O)c1ccco1	-3	10	68*	-7	48	Scp-1 conf=-9;MG interference=-15
CCc1ccc(-n2c(=S)sc3c(=O)n(-c4ccccc4C)c(SCC(=O)O)nc32)cc1	-1	1	0	-21	2
C[C@@H](NC(=O)c1ncn2c1c(=O)[nH]c1cccnc12)c1ccccc1	5	0	.	15	2
Cc1cccc(OCCOCCN2CCOCC2)c1C	2	2	51*	3	0	Scp-1 conf=-16;MG interference=-13
Cc1sc2ncnc(SCC(=O)Nc3ncccc3O)c2c1C	29	5	59*	20	8	Scp-1 conf=72*;MG interference=-2;Scp-1 Tm shift=9.8*
CCOC(=O)C1=CC[C@@H](c2cc3cc(OC)ccc3n2C)N(S(=O)(=O)c2ccc(C)cc2)[C@H]1C(=O)OCC	3	3	-11	-5	1
O=C1OCCC1=CN1CCCCC1	0	-2	.	-4	0
O=C(CNC(=O)Cc1ccc(Cl)cc1)NCC(=O)N1CCCCC1	0	-1	65*	4	1	Scp-1 conf=-10;MG interference=-14
Cc1ccc(NC(=O)CN2C(=O)CSc3ccc(S(=O)(=O)N4CCCCC4)cc32)cc1	-3	-2	56*	2	2	Scp-1 conf=57*;MG interference=-13;Scp-1 Tm shift=47*
CC(C)CNC(=S)N(CCCO)Cc1cc2cc3c(cc2[nH]c1=O)OCO3	2	0	-10	0	-1
O=C1CCCN1CCCNC(=S)Nc1ccccc1	3	5	-7	0	0	Scp-1 conf=-4;MG interference=-9
COc1ccc(S(=O)(=O)N2CCOCC2)cc1NC(=O)C1CCCCN1S(=O)(=O)c1ccccc1 (stereo not drawn)	-6	2	-14	3	1
C#Cc1ccc([C@@H]2C=C(C(=O)O)O[C@H](OCc3ccc(CO)cc3)C2)cc1	45	2	57*	-1	0	Scp-1 conf=68*;MG interference=0;Scp-1 Tm shift=2

From PubChem
